In ChEMBL document CHEMBL3804761, “Synthesis of a stable and orally bioavailable englerin analogue” (Bioorg Med Chem Lett, 2016):

Columns and labels:
Type in all cases: functional
Malme-3M = assay: Growth inhibition of human MALME-3M cells assessed as cell growth at 10 uM incubated for 48 hrs by sulforhodamine B assay relative to control; details: read-out: Activity
Outline: (§1)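 Run in the standard NCI 60-cell-line screen. Cells were exposed to drug for two days, and the read-out was sulforhodamine B staining. Compound was tested at a single final concentration of 10 µM in every line, and results are reported as growth percent.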

[1] = Growth inhibition of human MOLT4 cells assessed as cell growth at 10 uM incubated for 48 hrs by sulforhodamine B assay relative to control; details: MOLT-4, 48 h, read-out: Activity; outline: as §1
SR = assay: Growth inhibition of human SR cells incubated for 48 hrs by sulforhodamine B assay; details: for TGI: read-out: pTGI (converted)
Outline: (§2)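 Tested in the standard NCI 60-cell-line protocol with two-day drug exposure and a sulforhodamine B endpoint. Compounds were first screened at a single final concentration of 10 µM, reported as growth percent. They were then run as five 10-fold dilutions starting from a high concentration of 100 µM to give dose-response curves.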

MDA-MB-435 = assay: Growth inhibition of human MDA-MB-435 cells assessed as cell growth at 10 uM incubated for 48 hrs by sulforhodamine B assay relative to control; details: MDA-MB-435, 48 h, read-out: Activity; outline: as §1
M14 [2] = assay: Growth inhibition of human M14 cells incubated for 48 hrs by sulforhodamine B assay; details: M14, 48 h; for TGI: read-out: pTGI (converted)
Outline: (§3)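 NCI 60-cell-line panel, standard protocol. Cells exposed to compound for two days, growth read by sulforhodamine B staining. Tested at five 10-fold dilutions, top concentration 100 µM, to give dose-response curves.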

[3] = Growth inhibition of human UACC62 cells incubated for 48 hrs by sulforhodamine B assay; details: UACC-62, 48 h; for TGI: read-out: pTGI (converted); outline: as §2
[4] = Growth inhibition of human SNB19 cells assessed as cell growth at 10 uM incubated for 48 hrs by sulforhodamine B assay relative to control; details: SNB-19, 48 h, read-out: Activity; outline: as §1
[5] = Growth inhibition of human IGROV1 cells incubated for 48 hrs by sulforhodamine B assay; details: IGROV-1, 48 h; for CC50: read-out: pLC50 (the source's name) (converted); for TGI: read-out: pTGI (converted); outline: as §3
[6] = Growth inhibition of human HCT15 cells incubated for 48 hrs by sulforhodamine B assay; details: HCT-15, 48 h; for TGI: read-out: pTGI (converted); outline: as §3
SK-MEL-28 = assay: Growth inhibition of human SK-MEL-28 cells incubated for 48 hrs by sulforhodamine B assay; details: SK-MEL-28, 48 h; for TGI: read-out: pTGI (converted); outline: as §3
[7] = Growth inhibition of human HCT116 cells incubated for 48 hrs by sulforhodamine B assay; details: HCT-116, 48 h; for TGI: read-out: pTGI (converted); outline: as §3
[8] = Growth inhibition of human Caki1 cells assessed as cell growth at 10 uM incubated for 48 hrs by sulforhodamine B assay relative to control; details: CAKI-1, 48 h, read-out: Activity; outline: as §1
[9] = Growth inhibition of human TK10 cells assessed as cell growth at 10 uM incubated for 48 hrs by sulforhodamine B assay relative to control; details: TK-10, 48 h, read-out: Activity
Outline: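 NCI 60-cell line standard protocol, one-dose screen: single final concentration 10 µM, 2-day drug exposure, sulforhodamine B (SRB) endpoint; read-out is growth percent relative to untreated control.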

[10] = Growth inhibition of human RPMI8226 cells incubated for 48 hrs by sulforhodamine B assay; details: RPMI-8226, 48 h; for CC50: read-out: pLC50 (the source's name) (converted); for TGI: read-out: pTGI (converted); outline: as §3
M14 [11] = assay: Growth inhibition of human M14 cells assessed as cell growth at 10 uM incubated for 48 hrs by sulforhodamine B assay relative to control; details: M14, 48 h, read-out: Activity; outline: as §1
NCI-H23 = assay: Growth inhibition of human NCI-H23 cells incubated for 48 hrs by sulforhodamine B assay; details: NCI-H23, 48 h; for TGI: read-out: pTGI (converted); outline: as §3
[12] = Growth inhibition of human SNB75 cells assessed as cell growth at 10 uM incubated for 48 hrs by sulforhodamine B assay relative to control; details: SNB-75, 48 h, read-out: Activity; outline: as §1
[13] = Growth inhibition of human SNB75 cells incubated for 48 hrs by sulforhodamine B assay; details: SNB-75, 48 h; for TGI: read-out: pTGI (converted); outline: as §2
MDA-MB-231 [14] = assay: Growth inhibition of human MDA-MB-231 cells assessed as cell growth at 10 uM incubated for 48 hrs by sulforhodamine B assay relative to control; details: MDA-MB-231, 48 h, read-out: Activity; outline: as §1
U-251 = assay: Growth inhibition of human U251 cells incubated for 48 hrs by sulforhodamine B assay; details: U-251, 48 h; for TGI: read-out: pTGI (converted); outline: as §2
NCI-H322M = assay: Growth inhibition of human NCI-H322M cells assessed as cell growth at 10 uM incubated for 48 hrs by sulforhodamine B assay relative to control; details: read-out: Activity; outline: as §1
[15] = Growth inhibition of human SW620 cells incubated for 48 hrs by sulforhodamine B assay; details: SW-620, 48 h; for TGI: read-out: pTGI (converted); outline: as §2
NCI/ADR-RES = assay: Growth inhibition of human NCI/ADR-RES cells incubated for 48 hrs by sulforhodamine B assay; details: for TGI: read-out: pTGI (converted); outline: as §3
SK-MEL-2 = assay: Growth inhibition of human SK-MEL-2 cells incubated for 48 hrs by sulforhodamine B assay; details: SK-MEL-2, 48 h; for TGI: read-out: pTGI (converted); outline: as §3
MDA-MB-468 = assay: Growth inhibition of human MDA-MB-468 cells incubated for 48 hrs by sulforhodamine B assay; details: MDA-MB-468, 48 h; for CC50: read-out: pLC50 (the source's name) (converted); for TGI: read-out: pTGI (converted); outline: as §3
MDA-MB-231 [16] = assay: Growth inhibition of human MDA-MB-231 cells incubated for 48 hrs by sulforhodamine B assay; details: MDA-MB-231, 48 h; for CC50: read-out: pLC50 (the source's name) (converted); for TGI: read-out: pTGI (converted); outline: as §3
K562 = assay: Growth inhibition of human K562 cells incubated for 48 hrs by sulforhodamine B assay; details: K562, 48 h; for CC50: read-out: pLC50 (the source's name) (converted); for TGI: read-out: pTGI (converted); outline: as §3
[17] = Growth inhibition of human RPMI8226 cells assessed as cell growth at 10 uM incubated for 48 hrs by sulforhodamine B assay relative to control; details: RPMI-8226, 48 h, read-out: Activity; outline: as §1
[18] = Growth inhibition of human OVCAR4 cells assessed as cell growth at 10 uM incubated for 48 hrs by sulforhodamine B assay relative to control; details: OVCAR-4, 48 h, read-out: Activity; outline: as §1

C/C(=C\C(=O)O[C@H]1[C@@H]2[C@H](C)CC[C@H]2[C@]2(C)O[C@@]1(C(C)C)C[C@H]2NC(=O)CO)c1ccccc1
growth at 10 µM (Malme-3M): 95.9%
growth at 10 µM [1]: 125%
GI50 (SR): 26.3 µM
LC50 (SR): > 100 µM
TGI (SR): 74.1 µM
growth at 10 µM (MDA-MB-435): 106%
GI50 (M14 [2]): 44.7 µM
LC50 (M14 [2]): > 100 µM
TGI (M14 [2]): > 100 µM
GI50 [3]: 35.5 µM
LC50 (lethal concentration, 50% net cell kill) [3]: > 100 µM
TGI [3]: > 100 µM
growth at 10 µM [4]: 108%
GI50 [5]: > 100 µM
CC50 [5]: > 100 µM
TGI [5]: > 100 µM
GI50 [6]: 34.7 µM
LC50 [6]: > 100 µM
TGI [6]: > 100 µM
GI50 (SK-MEL-28): 45.7 µM
LC50 (SK-MEL-28): > 100 µM
TGI (SK-MEL-28): > 100 µM
GI50 [7]: 32.4 µM
LC50 [7]: > 100 µM
TGI [7]: > 100 µM
growth at 10 µM [8]: 99%
growth at 10 µM [9]: 109%
GI50 [10]: 19.5 µM
CC50 [10]: > 100 µM
TGI [10]: 56.2 µM
growth at 10 µM (M14 [11]): 100%
GI50 (NCI-H23): 38.9 µM
LC50 (NCI-H23): > 100 µM
TGI (NCI-H23): > 100 µM
growth at 10 µM [12]: 102%
GI50 [13]: 12.3 µM
LC50 [13]: > 100 µM
TGI [13]: > 100 µM
growth at 10 µM (MDA-MB-231 [14]): 99.6%
GI50 (U-251): 43.7 µM
LC50 (concentration giving 50% net cell kill) (U-251): > 100 µM
TGI (U-251): > 100 µM
growth at 10 µM (NCI-H322M): 105%
GI50 [15]: 45.7 µM
LC50 (50% lethal concentration) [15]: > 100 µM
TGI [15]: > 100 µM
GI50 (NCI/ADR-RES): 7.94 µM
LC50 (NCI/ADR-RES): > 100 µM
TGI (NCI/ADR-RES): 69.2 µM
GI50 (SK-MEL-2): 31.6 µM
LC50 (SK-MEL-2): > 100 µM
TGI (SK-MEL-2): > 100 µM
GI50 (MDA-MB-468): 28.8 µM
CC50 (MDA-MB-468): > 100 µM
TGI (MDA-MB-468): > 100 µM
GI50 (MDA-MB-231 [16]): 38 µM
CC50 (MDA-MB-231 [16]): > 100 µM
TGI (MDA-MB-231 [16]): > 100 µM
GI50 (K562): 31.6 µM
CC50 (K562): > 100 µM
TGI (K562): > 100 µM

CC(C)[C@@]12C[C@@H](NC(=O)CO)[C@@](C)(O1)[C@@H]1CC[C@@H](C)[C@H]1[C@@H]2OC(=O)/C=C/C1CCCCC1
growth at 10 µM (Malme-3M): 109%
growth at 10 µM [1]: 98%
GI50 (SR): > 44.7 µM
LC50 (SR): > 44.7 µM
TGI (SR): > 44.7 µM
growth at 10 µM (MDA-MB-435): 102%
GI50 (M14 [2]): > 44.7 µM
LC50 (M14 [2]): > 44.7 µM
TGI (M14 [2]): > 44.7 µM
GI50 [3]: > 44.7 µM
LC50 (lethal concentration, 50% net cell kill) [3]: > 44.7 µM
TGI [3]: > 44.7 µM
growth at 10 µM [4]: 103%
GI50 [5]: > 44.7 µM
CC50 [5]: > 44.7 µM
TGI [5]: > 44.7 µM
GI50 [6]: > 44.7 µM
LC50 [6]: > 44.7 µM
TGI [6]: > 44.7 µM
GI50 (SK-MEL-28): > 44.7 µM
LC50 (SK-MEL-28): > 44.7 µM
TGI (SK-MEL-28): > 44.7 µM
growth at 10 µM [17]: 134%
GI50 [7]: > 44.7 µM
LC50 [7]: > 44.7 µM
TGI [7]: > 44.7 µM
growth at 10 µM [8]: 88.7%
growth at 10 µM [9]: 94.1%
GI50 [10]: > 44.7 µM
CC50 [10]: > 44.7 µM
TGI [10]: > 44.7 µM
growth at 10 µM (M14 [11]): 104%
GI50 (NCI-H23): > 44.7 µM
LC50 (NCI-H23): > 44.7 µM
TGI (NCI-H23): > 44.7 µM
growth at 10 µM [12]: 86.1%
GI50 [13]: > 44.7 µM
LC50 [13]: > 44.7 µM
TGI [13]: > 44.7 µM
growth at 10 µM (MDA-MB-231 [14]): 107%
GI50 (U-251): > 44.7 µM
LC50 (concentration giving 50% net cell kill) (U-251): > 44.7 µM
TGI (U-251): > 44.7 µM
growth at 10 µM (NCI-H322M): 97.7%
growth at 10 µM [18]: 98.6%
GI50 [15]: > 44.7 µM
LC50 (50% lethal concentration) [15]: > 44.7 µM
TGI [15]: > 44.7 µM
GI50 (NCI/ADR-RES): 40.7 µM
LC50 (NCI/ADR-RES): > 44.7 µM
TGI (NCI/ADR-RES): > 44.7 µM
GI50 (SK-MEL-2): > 44.7 µM
LC50 (SK-MEL-2): > 44.7 µM
TGI (SK-MEL-2): > 44.7 µM
GI50 (MDA-MB-468): > 44.7 µM
CC50 (MDA-MB-468): > 44.7 µM
TGI (MDA-MB-468): > 44.7 µM
GI50 (MDA-MB-231 [16]): > 44.7 µM
CC50 (MDA-MB-231 [16]): > 44.7 µM
TGI (MDA-MB-231 [16]): > 44.7 µM
GI50 (K562): > 44.7 µM
CC50 (K562): > 44.7 µM
TGI (K562): > 44.7 µM
